The test system of assay [1] is Adipocyte. Description: Inhibition of lipogenesis in mouse adipocytes isolated stromal vascular cells assessed as decrease in FASN mRNA expression measured after 24 hrs by RT-qPCR assay. It is filed as functional, cell-based. In short, it runs like this: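 Stromal vascular cells from inguinal WAT of C57BL/6 mice, grown in DMEM/F12 + 10% FBS at 37 °C, 10% CO2. At confluence, induced 48 h with 5 μg/ml insulin, 1 μM dexamethasone, 0.5 mM isobutylmethylxanthine, then 6 days in 5 μg/ml insulin; fully differentiated day 8. Mature adipocytes exposed to inhibitor 24 h. Total RNA by Trizol, SYBR Green RT-qPCR; protein by western blot.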
In general terms: Quantitative PCR measures a nucleic acid by following its amplification.

The subject of assay [2] is Hepatocyte. Description: Inhibition of glucogenesis in mouse primary hepatocytes stimulated with 100 uM 8-Br-cAMP assessed as decrease in FBP mRNA expression at 3 uM measured after 8 hrs by RT-qPCR assay.
The test system of assay [3] is Hepatocyte. Description: Inhibition of lipogenesis in mouse primary hepatocytes assessed as decrease in ACC protein expression at 3 uM in presence of 100 nM insulin and 5 to 25 mM glucose measured after 18 hrs by western blot analysis. It is filed as functional, cell-based.
In assay [4] the test system is Mus musculus. Description: Anti-obesity activity in 16 hrs fasted C57BL/6 mouse supplemented with normal chow diet assessed as decrease in blood glucose level at 20 mg/kg/day, ip administered for 1 week measured after 15 mins by intraperitoneal glucose tolerance test. Type of assay: functional, organism-based. Particulars: time 1.0 weeks. In outline:
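Male C57BL/6 mice on normal chow, 8 weeks old, given 20 mg·kg−1·day−1 ip daily for 7 days. After 16 h fasting, glucose 2 g/kg body weight ip; blood glucose read during the test. Mean ± SEM, n = 5–9; t test or ANOVA, P < 0.05.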

In assay [5] the test system is Mus musculus. The assay is described as follows: Inhibition of lipogenesis in C57BL/6 mouse supplemented with normal chow diet assessed as decrease in C/EBPalpha protein expression at 20 mg/kg/day, ip administered for 1 week measured measured by western blot analysis. Type of assay: functional, organism-based. Conditions: time 1.0 weeks. In short, it runs like this: (§1)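 Eight-week-old male C57BL/6 mice on normal chow were given 20 mg·kg−1·day−1 ip daily for 7 days or vehicle. Epididymal WAT was collected. Lipogenic, adipogenic and fatty-acid-oxidation transcripts were quantified by Trizol extraction and SYBR Green RT-qPCR. FAS, ACC, PPARγ and C/EBPα protein were assessed by western blot. n = 5–9; mean ± SEM.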
In general terms: Immunoblotting shows a protein as a band on a membrane.

The test system of assay [6] is Hepatocyte. Description: Inhibition of lipogenesis in mouse primary hepatocytes assessed as decrease in SCD1 mRNA expression at 3 uM in presence of 100 nM insulin and 5 to 25 mM glucose measured after 18 hrs by RT-qPCR assay. Type of assay: functional, cell-based. In short, it runs like this:
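Primary hepatocytes isolated from C57BL/6 mice by two-step perfusion. Cells incubated 18 h with 3 μM inhibitor, with 0 or 100 nM insulin and 5 or 25 mM glucose. Transcripts quantified by SYBR Green RT-qPCR after Trizol RNA extraction; proteins by western blot of lysates. Mean ± SEM.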

Assay [7] relates to Mus musculus. Description: Inhibition of lipogenesis in C57BL/6 mouse supplemented with normal chow diet assessed as decrease in PPARgamma mRNA expression at 20 mg/kg/day, ip administered for 1 week measured measured by RT-qPCR assay. It is filed as functional, organism-based. Conditions: time 1.0 weeks. In short, it runs like this: as §1
Assay [8] relates to Hepatocyte. Description: Inhibition of glucogenesis in mouse primary hepatocytes stimulated with 100 uM 8-Br-cAMP assessed as decrease in C/EBPalpha protein expression at 3 uM measured after 12 hrs by western blot analysis. Type of assay: functional, cell-based. In short, it runs like this:
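Primary mouse hepatocytes incubated 12 h with 3 μM compound and 100 μM 8-Br-cAMP. Lysates western blotted for FOXO1, C/EBPα or PGC1α. Three independent experiments.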

Assay [9] deals with Hepatocyte. The assay is described as follows: Inhibition of glucogenesis in mouse primary hepatocytes stimulated with 100 uM 8-Br-cAMP assessed as decrease in PEPCK mRNA expression at 3 uM measured after 8 hrs by RT-qPCR assay.
Assay [10] concerns Adipocyte. Description: Inhibition of lipogenesis in mouse adipocytes isolated stromal vascular cells assessed as decrease in FAS protein expression measured after 24 hrs by western blot analysis. It is filed as functional, cell-based.
Assay [11] concerns Mus musculus. Description: Inhibition of lipogenesis in C57BL/6 mouse supplemented with normal chow diet assessed as decrease in SCD1 mRNA expression at 20 mg/kg/day, ip administered for 1 week measured by RT-qPCR assay. It is filed as functional, organism-based. Conditions: time 1.0 weeks. In outline:
as §1

The subject of assay [12] is Hepatocyte. Description: Inhibition of glucogenesis in mouse primary hepatocytes stimulated with 100 uM 8-Br-cAMP assessed as effect on pCREB protein expression at 3 uM measured after 1 hr by western blot analysis. Type of assay: functional, cell-based. In short, it runs like this:
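Primary hepatocytes from C57BL/6 mice, isolated by two-step perfusion, were co-treated with 3 μM A-485 and 100 μM 8-Br-cAMP for 1 h. Phospho-CREB, phospho-AMPK and phospho-TORC2 were detected by western blot of cell lysates. Three independent experiments; mean ± SEM.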

Assay [13] deals with Mus musculus. The assay is described as follows: Inhibition of lipogenesis in C57BL/6 mouse supplemented with normal chow diet assessed as decrease in ACC mRNA expression at 20 mg/kg/day, ip administered for 1 week measured by RT-qPCR assay. Type of assay: functional, organism-based. Conditions: time 1.0 weeks. In short, it runs like this:
as §1

In assay [14] the test system is Mus musculus. Description: Inhibition of hepatic lipogenesis in C57BL/6 mouse supplemented with normal chow diet assessed as decrease in lipid droplet at 20 mg/kg/day, ip administered for 1 week measured by Oil red O staining method. It is filed as functional, organism-based. Conditions: time 1.0 weeks. In outline: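 Eight-week-old male C57BL/6 mice on normal chow were dosed daily by ip injection at 20 mg·kg−1·day−1 for 7 days, with a vehicle group. Liver sections were stained with Oil red O to view lipid droplets.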

In the next assay the test system is HepG2. The assay is described as follows: Inhibition of glucogenesis in human HepG2 cells stimulated with 8-Br-cAMP at 3 uM assessed as effect on change in CBP/CREB interaction measured by coimmunoprecipitation analysis. Type of assay: functional, cell-based. In outline: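 HepG2 cells treated with 3 μM compound. CREB association with CBP and TORC2 assessed by coimmunoprecipitation (antibody 2 h, protein A/G beads overnight at 4 °C) and western blot.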

Calls of active or inactive are those of the source. No cut-off for these calls is given here.

As to `CNC(=O)Nc1ccc2c(c1)CCS21OC(=O)N(CC(=O)N(Cc2ccc(F)cc2)[C@@H](C)C(F)(F)F)C1=O` (stereo not given in full), the inhibition entry with Adipocyte [1], in the assay with Hepatocyte [2], in the assay with Hepatocyte [3], with Mus musculus [5], with Hepatocyte [6] and with Mus musculus [7] was “Active” throughout. Besides, the inhibition entry in the assay with Hepatocyte [8], in the assay with Hepatocyte [9], in the assay on Adipocyte [10], in the assay with Mus musculus [11], with Mus musculus [13] and in the assay on Mus musculus [14] was “Active” in each case. Further, the outcome in the assay with Mus musculus [4] was Active. Moreover, the inhibition entry with Hepatocyte [12] and with HepG2 was “inactive” each time.

For the origin of these results see ChEMBL document CHEMBL5674890, “Selective inhibition of CBP/p300 HAT by A-485 results in suppression of lipogenesis and hepatic gluconeogenesis” (Cell Death Dis, 2020).
